Screens deposited in PubChem BioAssay by Sanford-Burnham Center for Chemical Genomics.
Apaf1 activ = activators of human Apaf-1 apoptosome, primary screen, biochemical, DEVD-Rh110 fluorescence, uHTS; 0.31% of 330,000 active; activity change, negative = activation, % at 20 µM; Apaf-1 apoptosome caspase-3 activation; hits give low values; Apoptotic protease-activating factor 1 (Homo sapiens), O14727;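 active = activity change at or below -40% at 20 µM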
Target sequence (O14727 whole entry, looked up): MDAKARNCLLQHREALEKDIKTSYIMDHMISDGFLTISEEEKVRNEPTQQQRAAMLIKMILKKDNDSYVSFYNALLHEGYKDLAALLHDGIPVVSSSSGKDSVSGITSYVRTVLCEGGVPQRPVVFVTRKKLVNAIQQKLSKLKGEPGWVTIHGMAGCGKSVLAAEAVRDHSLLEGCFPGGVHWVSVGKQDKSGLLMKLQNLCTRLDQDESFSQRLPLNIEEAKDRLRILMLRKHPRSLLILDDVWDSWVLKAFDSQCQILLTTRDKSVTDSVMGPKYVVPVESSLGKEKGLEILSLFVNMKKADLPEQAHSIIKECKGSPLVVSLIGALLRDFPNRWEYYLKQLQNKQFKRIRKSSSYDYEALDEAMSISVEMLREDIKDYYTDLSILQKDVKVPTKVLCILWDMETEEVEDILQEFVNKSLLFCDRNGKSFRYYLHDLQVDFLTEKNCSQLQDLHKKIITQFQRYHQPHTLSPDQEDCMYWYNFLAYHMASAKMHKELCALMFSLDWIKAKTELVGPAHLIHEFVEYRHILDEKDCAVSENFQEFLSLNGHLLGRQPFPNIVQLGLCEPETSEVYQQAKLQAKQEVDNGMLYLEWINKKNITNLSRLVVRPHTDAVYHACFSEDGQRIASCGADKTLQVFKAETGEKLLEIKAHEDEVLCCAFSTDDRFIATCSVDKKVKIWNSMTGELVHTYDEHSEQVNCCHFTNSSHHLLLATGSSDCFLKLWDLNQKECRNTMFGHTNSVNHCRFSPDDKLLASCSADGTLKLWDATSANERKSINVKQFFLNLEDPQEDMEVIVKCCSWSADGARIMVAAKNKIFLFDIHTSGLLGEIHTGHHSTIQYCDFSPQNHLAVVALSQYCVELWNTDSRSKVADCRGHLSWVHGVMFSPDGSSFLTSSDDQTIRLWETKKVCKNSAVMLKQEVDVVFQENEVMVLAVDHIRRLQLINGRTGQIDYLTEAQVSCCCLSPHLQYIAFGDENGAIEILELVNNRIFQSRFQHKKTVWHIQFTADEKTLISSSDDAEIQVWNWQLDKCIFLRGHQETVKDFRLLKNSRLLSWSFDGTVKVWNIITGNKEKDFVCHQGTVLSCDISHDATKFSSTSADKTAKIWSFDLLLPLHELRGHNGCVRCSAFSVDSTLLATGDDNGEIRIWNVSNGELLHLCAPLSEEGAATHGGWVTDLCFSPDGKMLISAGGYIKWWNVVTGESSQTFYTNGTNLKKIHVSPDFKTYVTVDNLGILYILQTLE
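Assay system – biochemical Apaf-1 apoptosome reconstitution · Medium – 20 mM HEPES buffer, pH 7.5, containing CHAPS and BSA · Incubation – 30 min preincubation, 50 min reaction, room temperature · Measured by – Caspase-3-released Rh110 fluorescence, 540 nm emission, 480 nm excitation · Read-out – Caspase-3 cleavage activity downstream of Apaf-1 activation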
Rh110 interf act = Rh110 fluorescence interference by putative Apaf-1 activators, confirmation, artefact control for Apaf-1 activator project, biochemical, 20 µM; shares compounds with Apaf1 activ; quenched caspase reaction, Ex480/Em540; fluorescence interference (activity change), % at 20 µM, hits read low; 980 tested, under 10 active; AID 504616, 2011;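 active = mean activity change at or below -40% when tested at 20 µM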
Apaf-1 act conf2 = Apaf-1 activators, single-dose retest, confirmation, biochemical, fluorescence, DEVD-Rh110, 20 µM; activity change, negative = activation, % at 20 µM; AID 504617, 2011; shares compounds with Apaf1 activ; 5% of 980 active; reconstituted apoptosome caspase-3 activity; hits give low values;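 active = mean activity change at or below -40%, meaning activation of 40% or more, at 20 µM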
Active calls of the source: *; x = no result given. The list is a sample of the results.

SMILES	Apaf1 activ	Rh110 interf act	Apaf-1 act conf2
COc1cc(Cn2c(N)c(C#N)c3nc4ccccc4nc32)cc(OC)c1	58	x	x
CCCCCCCCNC(C)C(O)c1ccc(SC(C)C)cc1 (configuration not stated)	58	x	x
CCN1/C(=C/c2ccc3cc(C)ccc3[n+]2CC)Sc2cc(C)c(C)cc21	64	x	x
COc1cccc(/C=C2\SC(=S)N(CCCC(=O)N3CCCCC3)C2=O)c1	-137*	11	15
CC(=O)OCC1=C(C(=O)O)N2C(=O)C(NC(=O)C(C)Cn3nc(C)c(Cl)c3C)C2SC1 (configuration not stated)	-90*	5	-19
CC1=NN(c2ccc(C)c(C)c2)C(=O)C1C(c1cccc(O)c1)C1C(=O)N(c2ccc(C)c(C)c2)N=C1C (configuration not stated)	87	x	x
COC(=O)c1ccccc1-c1ccc(C(c2c(C)[nH][nH]c2=O)c2c(C)[nH][nH]c2=O)o1	79	x	x
COc1ccccc1C(C)NC(=O)C1CCN(S(=O)(=O)c2cccs2)CC1 (configuration not stated)	-53*	13	14
O=C(COC(=O)c1cc(S(=O)(=O)N2CCc3ccccc3C2)ccc1Cl)NCc1ccco1	43	x	x
Cc1cc(/C=C2\SC(=O)N(C)C2=O)c(C)n1-c1ccc(O)cc1	71	x	x
O=S(=O)(Nc1cc(Sc2ncn[nH]2)c(O)c2ccccc12)c1ccccc1	94	x	x
O=C1C(=O)c2c(C(=O)c3ccccc3)coc2-c2ccccc21	55	x	x
CCOC(=O)C1=C(c2ccccc2)NC(N)=NC1c1ccc(OCc2ccc(Cl)cc2)c(OC)c1 (configuration not stated)	58	x	x
CC1=NN(c2ccc(C(=O)O)cc2)C(=O)/C1=C\c1ccc(OC(=O)c2cccs2)cc1	75	x	x
Cc1cccc(CN2C(=O)c3ccccc3Sc3ccc(C(=O)O)cc32)c1	-53*	10	13
C#CC(CC)(CC)NC(=O)/C=C/C(=O)O	-566*	7	11
Cc1ccc(-n2nc3ccc(N)cc3n2)cc1	82	x	x
Cc1cccc(OCc2nc3ccccc3c(=O)n2N)c1	-92*	-1	5
CCOC(=O)c1nn(-c2ccccc2)c(=O)cc1OCC(=O)Nc1cc(C)ccc1OC	-57*	4	-34
Cc1ccc(NC(=O)c2ccc(OC(=O)COc3ccc(Cl)cc3C)cc2)cc1	-486*	-6	8
CCOc1cccc2sc(N(CCCN(C)C)C(=O)c3ccc(S(=O)(=O)N4CCc5ccccc5C4)cc3)nc12	62	x	x
O=C1C(C2=C(O)c3ccccc3C2=O)=Nc2ccccc21	66	x	x
CC(C)C[C@@H]1CN=C(N)N1C[C@@H]1CCCN1C[C@@H](C(C)C)N1C[C@@H](Cc2ccccc2)N(CCc2ccc(Cl)c(Cl)c2)C1=N	63	x	x
CCOc1cc(/C=C/c2nc3cc(C)c(C)cc3s2)ccc1OCC(=O)N1CCOCC1	45	x	x
C#CCOCCOCCOCCNc1nc(N2CCN(C(=O)CCCCCCCCCCNC(=O)[C@H]([C@@H](C)CC)n3cc(CCCCN=C(N)N)nn3)CC2)nc(N2CCN(C(=O)CCCCCCCCCCNC(=O)[C@H](CCCCN)n3cc(C[C@@H](C)CC)nn3)CC2)n1	55	x	x
SMILES	Apaf1 activ	Rh110 interf act	Apaf-1 act conf2
CCN(CC)CCOC(=O)c1ccc(NC(=O)CCCN2C(=O)/C(=C\c3cccs3)SC2=S)cc1	60	x	x
O=c1[nH]nc(CNc2ccc(O)cc2)c2ccccc12	94	x	x
O=C(NCCCN1CCCCCC1)c1cc2c(=O)oc3ccccc3c2s1	40	x	x
CCCN(CC(=O)Nc1ccccc1C)C(=O)c1sc2ccccc2c1Cl	61	x	x
COc1ccccc1N(/N=C1\Sc2ccccc2C1=O)C(C)=O	83	x	x
NC[C@@H]1O[C@H](C23CC4CC(CC(C4)C2)C3)Cc2c1ccc(O)c2O	42	x	x
O=S(=O)(c1ccc(NC(=S)Nc2ccc(OC(F)F)cc2)cc1)N1CCOCC1	-66*	10	18
CCO[C@@H]1OC(C(=O)N2CCN(Cc3ccc4c(c3)OCO4)CC2)=C[C@H](c2ccc(C(F)(F)F)cc2)[C@H]1CCCO	42	x	x
Cc1c(C(=O)N(C)CCOc2ccccc2)oc2c(Cl)cccc12	45	x	x
CC1(c2ccc(OC(F)F)cc2)NC(=O)N(CC(=O)Nc2ccc(N3CCCCC3)cc2)C1=O (configuration not stated)	53	x	x
Cc1cccc(NC(=O)CCN2CCC(C)CC2)c1	-54*	2	1
CC(=O)c1c(O)cc(C)n(Cc2ccccc2)c1=O	-71*	10	9
Cc1[nH]n(-c2ccccc2)c(=O)c1/C=N\NC(=O)C1COc2ccccc2O1 (configuration not stated)	54	x	x
CCC[C@@H](CN1CCC[C@H]1CN1C(N)=NC[C@H]1CC(C)C)N1C[C@@H](Cc2ccccc2)N(CCCC2CCCC2)C1=N	59	x	x
CN1/C(=N\O)c2cccc3cccc1c23	86	x	x
NCCc1cnc[nH]1	3	x	x
CC(C)=CCC/C(C)=C/CNC(=O)C[C@H]1C[C@H](C(=O)N2CCOCC2)[C@@]2(C)c3[nH]c4ccc(Cl)cc4c3CCN2C1=O	42	x	x
CSc1nc2c(c(=O)[nH]c(=O)n2C)n1Cc1ccccc1	-48*	3	13
O=C(Nc1ccc(Cl)c(Cl)c1)Nc1nc(-c2ccccc2)cs1	-366*	11	16
O=S(=O)(Nc1ccc(S(=O)(=O)Nc2ncccn2)cc1)c1ccccc1	-510*	15	17
Cc1cc(C(=O)OCC(=O)NC(=O)c2cccn2C)c2ccccc2n1	-127*	9	14
COc1ccc(C(=O)CSc2nnc(-c3cccnc3)n2Cc2ccco2)cc1	-50*	-1	8
O=C1C(Nc2cccc(O)c2)=C(N2CCCCC2)C(=O)c2ccccc21	88	x	x
CC(Sc1ccc2ccccc2n1)C(=O)O (configuration not stated)	6	x	x
O=C(Cc1cc(=O)[nH][nH]1)N/N=C/c1c(Cl)cccc1Cl	64	x	x
SMILES	Apaf1 activ	Rh110 interf act	Apaf-1 act conf2
COCCNc1nc2nonc2nc1N(C)Cc1cccc2cnccc12	-346*	-2	11
COC(=O)c1nn(-c2ccc(OC)cc2)c(=O)cc1Sc1ccc(C)cc1	-333*	-4	12
CCN(Cc1ccccc1)S(=O)(=O)c1ccc(C(=O)N(CCCN(C)C)c2nc3cc(OC)ccc3s2)cc1	40	x	x
Cc1ccc(SCC(=O)OCC(=O)NCCNC(=O)COC(=O)CSc2ccc(C)c(C)c2)cc1C	40	x	x
NS(=O)(=O)c1ccc(N=Nc2c[nH]c(=O)c(O)c2)cc1	74	x	x
O=C(NCc1ccccn1)c1ccc2c(=O)n3nc(Nc4ccccc4)sc3nc2c1	-43*	-4	-38
COc1ccccc1N1CCN(Cc2nc(-c3ccc(F)cc3)oc2C)CC1	-236*	5	13
CCN1CCN(C2=C(NS(=O)(=O)c3ccc(Br)cc3)C(=O)c3ccccc3C2=O)CC1	88	x	x
